Screens (PubChem)
Only some compounds are listed: those with a hit (about 2.8% of all), similar ones and a draw of the others.
EP2 mod = modulates human prostaglandin E2 receptor EP2 signaling; EP2-expressing cells, cAMP HTRF FRET, PGE2 co-stimulation; induction, % at 25 µM; 260,000 compounds, 0.83% hits;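 active means compounds whose cAMP rise, as percent of the full-agonist control response, exceeds 60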;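 further: rat C6 glioma line stably carrying human EP2 under a CMV promoter; the protocol text gives 20 µM as final concentration; 100% = response of wells given 1 µM PGE2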
NPY Y1 blocker = NPY-Y1 (human) receptor antagonism. P25929. HEK293-CNG Y1 cells, membrane potential fluorescence; NPY at EC95, then isoproterenol. inhibition, % at 3.6 µM. 200,000 compounds, 1% hits. AID 1040;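 active means inhibition above the campaign mean inhibition of all tested compounds plus 3 SD, cut at about 20% in these data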;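 further: 0% = DMSO wells given NPY plus isoproterenol and 100% = isoproterenol alone without NPY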
Target sequence (P25929 whole entry, looked up): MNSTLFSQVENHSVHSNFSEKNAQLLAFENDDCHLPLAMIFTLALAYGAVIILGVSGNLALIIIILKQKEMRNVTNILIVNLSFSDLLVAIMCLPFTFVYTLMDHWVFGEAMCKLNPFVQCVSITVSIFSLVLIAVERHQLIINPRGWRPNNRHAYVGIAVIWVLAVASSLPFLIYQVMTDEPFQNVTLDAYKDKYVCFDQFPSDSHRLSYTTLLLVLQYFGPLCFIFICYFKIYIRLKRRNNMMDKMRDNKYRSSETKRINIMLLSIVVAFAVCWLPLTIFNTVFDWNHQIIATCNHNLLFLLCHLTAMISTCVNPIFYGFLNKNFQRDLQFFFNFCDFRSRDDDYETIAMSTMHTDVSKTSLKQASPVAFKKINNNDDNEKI
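Material: HEK293 cells with Y1 receptor plus CNG channel; times: compound incubation 1 h at room temperature, readout 45 min post-stimulation; signal: fluorescence, membrane potential probe; read-out basis: fluorescence ratio normalized to % inhibition between controls; benchmarks: full-block control isoproterenol-only wells, zero-block control NPY plus isoproterenol wells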
NPY1 pot ag = potentiators or agonists of human neuropeptide Y receptor Y1. P25929. NPY-Y1 expressing cells, potentiator/agonist activation. activation, % at 3.6 µM. 220,000 compounds, 0.37% hits; in the data active means activation above about 33%, passing the limit was not always enough;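 further: cells stimulated with NPY at EC10 then isoproterenol at EC100; 0% = low agonist plus stimulus and 100% = saturating agonist plus stimulus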
EP2 antag = EP2 receptor (human) inhibition. 260,000 compounds, 0.52% hits. inhibition, % at 25 µM. C6 glioma cells expressing human EP2, cAMP TR-FRET; cells stimulated with saturating PGE2. AID 1422. P43116;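 active means percent inhibition above 40 after rounding to a whole number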;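 further: rat C6 glioma host cells with rolipram phosphodiesterase inhibitor present; the protocol text gives 20 µM as final concentration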
NPY-Y2 antag = antagonists of human neuropeptide Y receptor Y2; P49146; NPY-Y2 expressing cells, antagonist mode; inhibition, % at 2.7 µM; 140,000 compounds, 0.99% hits; AID 793; in the data active means inhibition above about 17%;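 further: 0% = vehicle with agonist challenge and 100% = reference antagonist with challenge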
NPY-Y2 PAM-ag = potentiates or activates human NPY-Y2 receptor. P49146. cells expressing NPY-Y2, potentiator/agonist read-out. activation, % at 3.6 µM. 220,000 compounds, 0.45% hits. AID 1359; in the data active means activation above about 27%;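 further: cells stimulated with NPY near EC25 plus isoproterenol at EC100; 0% = vehicle plus submaximal agonist and 100% = vehicle plus saturating agonist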
NPY1 antag ctr = counter-screen for NPY-Y2 antagonists: human NPY-Y1 antagonism; shares compounds with NPY-Y2 antag; inhibition, % at 3.6 µM; 710 compounds, 19% hits; cell-based NPY-Y1 antagonism counterscreen;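 further: cells challenged with NPY then isoproterenol with cAMP sensed through a CNG channel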
NPY-Y2 ant conf = confirmation of human neuropeptide Y receptor Y2 antagonists; 710 compounds, 32% hits; inhibition, % at 2.8 µM; HEK293 NPY-Y2 CNG channel, membrane potential fluorescence; shares compounds with NPY-Y2 antag; AID 1257;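 active means mean inhibition of triplicate wells above the hit cutoff set in the primary screen, cut at about 17% in these data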;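 further: 0% = DMSO with NPY challenge and 100% = BIIE0246 high control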
EP2 confirm = human EP2 receptor cAMP induction, negative in counter-screens. shares compounds with EP2 mod. C6 glioma EP2 cells, cAMP HTRF induction; plus low (about EC15) PGE2 agonist. calls only at 20 µM (by protocol). 1,300 compounds, 47% hits;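 active means cAMP induction above 50% in the main assay while under 30% in all four parallel counter assays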;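 further: rat C6 glioma cells stably expressing human EP2 receptor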
NPY-Y1 ant conf = confirmation of human neuropeptide Y receptor Y1 antagonists; HEK293-CNG NPY-Y1, membrane potential fluorescence, cAMP; NPY challenge against isoproterenol-raised cAMP; inhibition, % at 3.6 µM; 1,200 compounds, 21% hits; AID 1254; shares compounds with NPY Y1 blocker;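 further: 0% = vehicle with agonist plus stimulus and 100% = stimulus alone without agonist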
NPY-Y2 antag ct = counter-screen for NPY-Y1 antagonists: human NPY-Y2 antagonism; shares compounds with NPY Y1 blocker; HEK293 NPY-Y2 CNG membrane potential fluorescence; cells given NPY, then isoproterenol; inhibition, % at 3.6 µM; 1,200 compounds, 28% hits; AID 1255; in the data active means inhibition above about 17%;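 further: 0% = DMSO with agonist challenge and 100% = reference antagonist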
An asterisk follows results filed as active; i = inactive; nt = not tested or not shown; + = active, no number. Unless noted, no stated cut-off is given here; in the data, active means inhibition above about 20%; inactive means the rest.

SMILES	EP2 mod	NPY Y1 blocker	NPY1 pot ag	EP2 antag	NPY-Y2 antag	NPY-Y2 PAM-ag	others
COc1ccc2c(c1)c(C(=O)CN1CCN(C)CC1)c(C)n2Cc1ccccc1	-12	25*	-111	11	16	-20	NPY-Y1 ant conf=8;NPY-Y2 antag ct=15
CN1CCN(c2ccc([N+](=O)[O-])cc2Cl)CC1	-44	3	8	5	nt	12
Cc1cc(OCC(=O)OC(C)C)c2c3c(c(=O)oc2c1)CCCC3	66*	3	-1	2	9	5	EP2 confirm=+
Cn1nc(CC(=O)N2CCCCC2CN2CCCC2)c2ccccc2c1=O (stereo unspecified)	-33	nt	nt	6	nt	nt
CN1CC=C(c2c[nH]c3ccccc23)CC1	3	36*	-2	8	2	0	NPY-Y1 ant conf=6;NPY-Y2 antag ct=3
Clc1ccc(Cl)c2c1NC(c1cccnc1)C1CC=CC21 (stereo unspecified)	87*	nt	nt	7	nt	nt
O=C(CN1C2CCC1CC(O)(c1ccccn1)C2)Nc1ccc(Cl)cc1 (stereo unspecified)	-71	nt	nt	nt	nt	nt
C1=C(c2c[nH]c3ccccc23)CCN(Cc2ccccc2)C1	-80	-4	6	5	nt	-6
Cn1ccnc1C1(O)CC2CCC(C1)N2CC(=O)N1CCCc2ccccc21 (stereo unspecified)	-7	nt	nt	nt	nt	nt
CC(Cc1ccc(O)cc1)NCC(O)c1cc(O)cc(O)c1 (stereo unspecified)	82*	nt	nt	7	nt	nt
CCC(=O)O[C@H]1CCC2C3CCC4=CC(=O)CC[C@]4(C)C3CC[C@@]21C (stereo partly specified)	77*	nt	nt	10	nt	nt	EP2 confirm=+
CC(C)[C@H]1CN(Cc2ccccc2F)CCN1C(=O)Cc1n[nH]c(=O)c2ccccc12	-24	nt	nt	nt	nt	nt
CCCc1nc2ccccc2c(=O)n1-c1ccccc1	17	nt	nt	11	nt	nt
C[C@H]1OC[C@@H](C[N+](C)(C)C)O1	2	44*	-70	16	6	-15	NPY-Y1 ant conf=36*;NPY-Y2 antag ct=22*
O=c1c2ccccc2nc(N2CCCC2)n1-c1ccc(Cl)cc1	68*	-3	-24	9	7	1	EP2 confirm=+
CN(CC(=O)Nc1ccccc1-c1ccccc1)C1CCCCC1	74*	1	-15	8	10	-5	EP2 confirm=i
C[C@]12CCC3C(CC[C@H]4C[C@@H](Cl)CC[C@]34C)C1CCC2=O (stereo partly specified)	64*	nt	nt	12	nt	nt	EP2 confirm=+
CC(=O)N1CCCc2cc(C(O)CN3CC=C(c4ccc(Cl)cc4)CC3)ccc21 (stereo unspecified)	-64	nt	nt	13	nt	nt
CCc1ccccc1NC(=O)CNC1CCCCC1	8	2	24	3	nt	-5
Cn1nc(CC(=O)N2CCCCC2CN2CCCCC2)c2ccccc2c1=O (stereo unspecified)	0	nt	nt	3	nt	nt
CCC[N+]12CCC(CC1)C(=C(c1ccccc1)c1ccccc1)C2	15	12	10	7	3	2
Clc1ccc(COC(Cn2ccnc2)c2ccc(Cl)cc2Cl)c(Cl)c1 (stereo unspecified)	3	23*	-63	11	16	-12	NPY-Y1 ant conf=30*;NPY-Y2 antag ct=25*
CCN(CC)CCCNC(=O)c1c(O)c2ccccc2n(Cc2ccccc2)c1=O	-12	20*	-49	8	15	-41	NPY-Y1 ant conf=16;NPY-Y2 antag ct=26*
C[C@@H]1O[C@@H](O[C@H]2CC[C@]3(C=O)C4CC[C@]5(C)[C@@H](C6=CC(=O)OC6)CC[C@]5(O)C4CC[C@]3(O)C2)[C@H](O)[C@H](O)[C@H]1O (stereo partly specified)	3	nt	nt	13	nt	nt
Cc1cccc(N2CCN(CCc3ccccc3)CC2)c1C	-26	23*	-14	nt	8	-22	NPY-Y1 ant conf=5;NPY-Y2 antag ct=8
SMILES	EP2 mod	NPY Y1 blocker	NPY1 pot ag	EP2 antag	NPY-Y2 antag	NPY-Y2 PAM-ag	others
Cc1ccc(N2CCN(CCc3ccccc3)CC2)cc1	7	-1	-14	12	0	-1
COc1ccccc1CN(CCN(C)C)C(=O)Cc1c(C)[nH]c2c(C)cccc12	-78	nt	nt	10	nt	nt
C[C@]12CCC3C(CC[C@H]4C[C@H](OS(=O)(=O)O)CC[C@]34C)C1CCC2=O (stereo partly specified)	19	nt	nt	10	nt	nt
COc1ccc(-n2c(SC)nc3ccccc3c2=O)cc1	26	-3	-15	-2	1	-3
CC(C)C1(C)N=C(c2ncccc2C(=O)O)NC1=O (stereo unspecified)	72*	-1	9	8	1	-4	EP2 confirm=i
C#CCOc1ccc(CN2C3CCC2CC(O)(c2ccccc2F)C3)cc1 (stereo unspecified)	-56	nt	nt	3	nt	nt
Cc1ccc(NP(=O)(Oc2ccccc2F)Oc2ccccc2F)cc1C	71*	9	14	4	10	4	EP2 confirm=i
CCn1nc(CC(=O)N(CCN(C)C)Cc2ccccc2F)c2ccccc2c1=O	-16	nt	nt	6	nt	nt
CN(N=O)c1ccc(O)c(O)c1	83*	nt	nt	10	nt	nt	EP2 confirm=i
